From ChEMBL document CHEMBL4387780, “Molecular and cellular studies evaluating a potent 2-cyanoindolizine catechol diether NNRTI targeting wildtype and Y181C mutant HIV-1 reverse transcriptase” (Bioorg Med Chem Lett, 2019)
Converted amounts (≈) assume the structure as drawn.

How the values were obtained:
[1] = Solubility of the compound in water at pH 7; format: physicochemical
[2] = test system: Human immunodeficiency virus 1; assay: Antiviral activity against wild-type HIV1 NL4-3 infected in human MT2 cells measured 5 days post-infection by MTT assay; details: for EC50: Human immunodeficiency virus 1, NL4-3, MT2, 5 days
[3] = molecular target: Human immunodeficiency virus type 1 reverse transcriptase (Human immunodeficiency virus 1, UniProt Q72547, Y181C); assay: Inhibition of recombinant HIV1 reverse transcriptase p66/p51 Y181C mutant expressed in Escherichia coli BL21 (DE3) pLysS cells preincubated followed by primer/template addition and measured after 30 mins by picogreen dye-based fluorescence assay
How it was run: (§1)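 RT pre-incubated with inhibitor at increasing concentrations to allow binding. Reaction started by adding substrate and co-substrates, run 30 min at 10 nM active-site RT, then quenched with EDTA. dsDNA product read as RFU with PicoGreen dye. Each concentration in triplicate, with a pre-quenched negative control. IC50 from a quadratic inhibition curve fit.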

[4] = molecular target: Human immunodeficiency virus type 1 reverse transcriptase (Human immunodeficiency virus 1, UniProt Q72547); assay: Inhibition of recombinant HIV1 reverse transcriptase p66/p51 expressed in Escherichia coli BL21 (DE3) pLysS cells preincubated followed by primer/template addition and measured after 30 mins by picogreen dye-based fluorescence assay; how it was run: as §1
[5] = Cytotoxicity against human MT2 cells infected with wild-type HIV1 NL4-3 measured 48 hrs by MTT assay; format: cell-based
[6] = test system: Human immunodeficiency virus 1; assay: Antiviral activity against HIV1 NL4-3 harboring Y181C mutant infected in human MT2 cells measured 5 days post-infection by MTT assay
[7] = Cytotoxicity against human MT2 cells infected with HIV1 NL4-3 harboring Y181C mutant measured 48 hrs by MTT assay; format: cell-based
[8] = Human immunodeficiency virus 1, NL4-3, MT2, 5 days, read-out: EC50

Row | SMILES | solubility [1] [µg/mL] | Activity [2] | EC50 [2] [nM] | IC50 [3] [nM] | IC50 [4] [nM] | CC50 at 48 h [5] [nM] | Activity [6] | EC50 [6, 8] [nM] | CC50 at 48 h [7] [nM] | EC50 [6]
1 | Cc1cc(C#N)cc(C)c1Oc1nc(Nc2ccc(C#N)cc2)nc(N)c1Br [ETRAVIRINE] | < 1 | – | – | – | – | – | – | – | – | –
2 | N#Cc1cc2c(Oc3ccc(F)cc3OCCn3ccc(=O)[nH]c3=O)cc(F)cn2c1 | 43.8 (≈ 103 µM) | Dose-dependent effect | 4.7 | 5.5 | 4.5 | 90000 | Dose-dependent effect | 3.2 | 55000 | –
3 | Cc1ccnc2c1NC(=O)c1cccnc1N2C1CC1 [NEVIRAPINE] | – | – | 300 | – | – | > 100000 | – | – | – | Not Active
4 | Cc1cc(/C=C/C#N)cc(C)c1Nc1ccnc(Nc2ccc(C#N)cc2)n1 [RILPIVIRINE] | – | – | – | – | – | 8000 | – | […] | – | –
